Source: ChEMBL document CHEMBL1122572, “Improved synthesis and antitumor evaluation of 5,8-dideazaisofolic acid and closely related analogues” (J Med Chem, 1984)

Legend:
SW480 = assay: In vitro inhibition of growth of the human gastrointestinal adenocarcinoma cells SW480; format: functional, cell-based
How it was run: (§1)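 Monodispersed growing cells (0.7-1 × 10^5 in 1 mL medium) were added to wells already holding 0–50 μL of drug solution. Drug was dissolved fresh in 0.1 M NaOH and diluted with pH 7.0 phosphate buffer. Cells were incubated 72–96 h at 37 °C in humidified 8% CO₂, trypsinized and counted on a Coulter counter. IC50 was the concentration giving 50% growth inhibition versus untreated controls.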

WiDr = assay: In vitro inhibition of growth of the human gastrointestinal adenocarcinoma cells WIDR; format: functional, cell-based; how it was run: as §1
[1] = In vitro inhibition of growth of the human gastrointestinal adenocarcinoma cells HaTu80; format: functional; how it was run: as §1
HT-29 = assay: In vitro inhibition of growth of the human gastrointestinal adenocarcinoma cells HT-29; format: functional, cell-based; how it was run: as §1

| IC50 (SW480) | IC50 (HT-29) | Structure (SMILES) | IC50 (WiDr) | IC50 ([1]; Homo sapiens) | IC50 [1] |
| --- | --- | --- | --- | --- | --- |
| > 300 µM | > 300 µM | Nc1nc(=O)c2cc(NCc3ccc(C(=O)N[C@H](CCC(=O)O)C(=O)O)cc3)ccc2[nH]1 | > 300 µM | > 300 µM |  |
| 10 µM | 1.1 µM | Cc1c(NCc2ccc(C(=O)NC(CCC(=O)O)C(=O)O)cc2)ccc2nc(N)nc(O)c12 (centres undefined) | 4 µM | 4 µM |  |
| 0.2 µM | 0.2 µM | Nc1nc(N)c2cc(NCc3ccc(C(=O)NC(CCC(=O)O)C(=O)O)cc3)ccc2n1 (centres undefined) | 0.2 µM | 0.15 µM |  |
| 5 µM | 3.2 µM | CN(Cc1ccc(C(=O)NC(CCC(=O)O)C(=O)O)cc1)c1ccc2nc(N)nc(O)c2c1 (centres undefined) | 6.3 µM | 4.8 µM |  |
| 150 µM | 100 µM | Nc1nc(O)c2cc(N(C=O)Cc3ccc(C(=O)NC(CCC(=O)O)C(=O)O)cc3)ccc2n1 (centres undefined) | 195 µM | 95 µM |  |
| 4.8 µM | 2.7 µM | Cc1c(N(C)Cc2ccc(C(=O)NC(CCC(=O)O)C(=O)O)cc2)ccc2nc(N)nc(O)c12 (centres undefined) | 4.8 µM | 3.6 µM |  |
|  |  | Nc1nc(=O)c2cc(NCc3ccc(C(=O)NC(CCC(=O)O)C(=O)O)cc3)ccc2[nH]1 (stereo in doubt; form 1) |  |  | 4.5 µM |
| 0.015 µM | 0.018 µM | CN(Cc1cnc2nc(N)nc(N)c2n1)c1ccc(C(=O)N[C@@H](CCC(=O)O)C(=O)O)cc1 [METHOTREXATE] | 0.025 µM | 0.009 µM |  |
